Laboratory results reported in publication PMC6980386 (Traffic (Copenhagen, Denmark), 2019).
Entries after “also recorded” stand apart in the source; their conditions may differ.

Columns and labels:
FL huCD4 G4A = FL huCD4 G4A (Homo sapiens, UniProt P01730, G4A); experiment: CADA down-modulation of cellular huCD4; assay type: cell-based
In short: (§1)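 HEK293T cells, seeded overnight in DMEM with 10% serum, 1 mM sodium pyruvate and 0.075% NaHCO₃, were lipofected with full-length human CD4 (WT or mutant). Test compound in DMSO was added 6 h post-transfection as 1:5 serial dilutions (50–0.016 μM) for 48 h. Surface CD4 was stained with FITC/APC anti-CD4 (SK3) and read by flow cytometry. IC50 is 50% of the untreated signal, from four-parameter fits of ≥3 replicate experiments. FC is mutant/WT mean IC50.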

FL huCD4 F7A = FL huCD4 F7A (Homo sapiens, UniProt P01730, F7A); experiment: CADA down-modulation of cellular huCD4; assay type: cell-based
In short: as §1

FL huCD4 A17V = FL huCD4 A17V (Homo sapiens, UniProt P01730, A17V); experiment: CADA down-modulation of cellular huCD4; assay type: cell-based
In short: as §1

huCD4_1–32-YFP V28A = huCD4_1–32-YFP V28A (Homo sapiens, UniProt P01730, V28A); experiment: CADA inhibition of huCD4_1–32-YFP secretion; assay type: cell-based
In short: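 HEK293T cells were grown in DMEM with 10% FBS and 10 mM HEPES, seeded and left to adhere overnight, then transiently transfected with plasmid by Lipofectamine. Test compound was added 6 h after transfection as a 1:5 serial dilution (50 to 0.016 μM) for 48 h. Secreted YFP in the supernatant was captured on GFP-Trap magnetic beads for 1 h, washed with PBS and measured by flow cytometry. IC50 is the concentration that halves the signal relative to the untreated control, taken from a four-parameter fit of at least three replicate experiments. FC is the mutant mean IC50 divided by the WT mean IC50.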

mouse CD4 (mCD4) = settings: cell surface expression of mCD4; cited from earlier work
[1] = + less, − more sensitive to CADA
[2] = read-out: Cellular huCD4 IC50 (μM) Mean, HEK293T, CADA 48h

**Q.** For `C=C1CN(S(=O)(=O)c2ccc(C)cc2)CCCN(Cc2ccccc2)CCCN(S(=O)(=O)c2ccc(C)cc2)C1` [CADA, Cyclotriazadisulfonamide], which “Cellular huCD4 FC (fold change of mean IC50 relative to WT)” value (FL huCD4 G4A; [1]) is on record?
**A.** −1.5

**Q.** What about the IC50 (FL huCD4 G4A; [2]) of the same compound?
**A.** 0.35 µM

**Q.** What about the “Cellular huCD4 FC (fold change of mean IC50 relative to WT)” value (FL huCD4 F7A; [1]) of the same compound?
**A.** −4.2

**Q.** What about the IC50 (FL huCD4 F7A; [2]) of the same compound?
**A.** 0.13 µM

**Q.** And the “Cellular huCD4 FC (fold change of mean IC50 relative to WT)” value (FL huCD4 A17V; [1])?
**A.** +2.5

**Q.** What about the IC50 (FL huCD4 A17V; [2]) of the same compound?
**A.** 1.33 µM

**Q.** What about the “Secreted YFP FC (fold change of mean IC50 relative to WT)” value (huCD4_1–32-YFP V28A; [1]) of the same compound?
**A.** −1.8

**Q.** And the IC50 (huCD4_1–32-YFP V28A; read-out: Secreted YFP IC50 (μM) Mean, HEK293T, CADA 48h)?
**A.** 0.72 µM

**Q.** What about the “sensitivity of mouse CD4 to CADA” value (mouse CD4 (mCD4)) of the same compound?
**A.** not affected by CADA; also recorded: completely resistant to CADA
